Activity calls are given as the source filed them. The calls are words filed in the database; no cut-off is given here.
Assays:
Avena sativa [1] = experiment: Herbicidal activity against Avena sativa under paddy conditions; type: functional, organism-based
Avena sativa [2] = experiment: Post-emergence herbicidal activity against Avena sativa; type: functional, organism-based
Musca domestica = experiment: Insecticidal activity against Musca domestica (house fly); type: functional, organism-based
Oryza sativa [3] = experiment: Pre-emergence herbicidal activity against Oryza sativa (rice); type: functional, organism-based
Helminthosporium = experiment: Fungicidal activity against Helminthosporium oryzae at 500 ppm after 7 days by poisoned food technique; type: functional; conditions: 168 h, read-out: GI
In short: (§1)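 Cultures kept on potato dextrose agar. Each compound, dissolved in acetone, was added to potato dextrose agar at a final 500 ppm (w/v) (poisoned food technique). A disc cut from the periphery of a seven-day-old culture was inoculated onto each set. Control sets held potato dextrose agar only. The read-out is percentage inhibition of fungal growth relative to control.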

Echinochloa crus-galli [4] = experiment: Pre-emergence herbicidal activity against Echinochloa crus-galli (barnyard grass); type: functional, organism-based
Sagittaria latifolia [5] = experiment: Post-emergence herbicidal activity against Sagittaria latifolia (broadleaf arrowhead); type: functional, organism-based
Spodoptera litura = experiment: Insecticidal activity against Spodoptera litura; type: functional, organism-based
Tetranychus cinnabarinus = experiment: Insecticidal activity against Tetranychus cinnabarinus (carmine spider mite); type: functional, organism-based
Rhizoctonia solani = experiment: Fungicidal activity against Rhizoctonia solani at 500 ppm after 7 days by poisoned food technique; type: functional; conditions: 168 h, read-out: GI; in short: as §1
Convolvulaceae [6] = experiment: Herbicidal activity against Convolvulaceae (morning glory family) under paddy conditions; type: functional, organism-based
Echinochloa crus-galli [7] = experiment: Herbicidal activity against Echinochloa crus-galli (barnyard grass) under paddy conditions; type: functional, organism-based
Convolvulaceae [8] = experiment: Post-emergence herbicidal activity against Convolvulaceae (morning glory family); type: functional, organism-based
Oryza sativa [9] = experiment: Post-emergence herbicidal activity against Oryza sativa (rice); type: functional, organism-based
Schoenoplectus acutus [10] = experiment: Herbicidal activity against Schoenoplectus acutus (hardstem bulrush) under paddy conditions; type: functional, organism-based
Culex pipiens pallens = experiment: Insecticidal activity against Culex pipiens pallens (mosquito) at 3 to 5 ppm; type: functional, organism-based
Abutilon theophrasti [11] = experiment: Pre-emergence herbicidal activity against Abutilon theophrasti (velvetleaf); type: functional, organism-based
Avena sativa [12] = experiment: Pre-emergence herbicidal activity against Avena sativa; type: functional, organism-based
Sagittaria latifolia [13] = experiment: Pre-emergence herbicidal activity against Sagittaria latifolia (broadleaf arrowhead); type: functional, organism-based
Echinochloa crus-galli [14] = experiment: Post-emergence herbicidal activity against Echinochloa crus-galli (barnyard grass); type: functional, organism-based
Oryza sativa [15] = experiment: Herbicidal activity against Oryza sativa (rice) under paddy conditions; type: functional, organism-based
Schoenoplectus acutus [16] = experiment: Post-emergence herbicidal activity against Schoenoplectus acutus (hardstem bulrush); type: functional, organism-based
Convolvulaceae [17] = experiment: Pre-emergence herbicidal activity against Convolvulaceae (morning glory family); type: functional, organism-based
Sagittaria latifolia [18] = experiment: Herbicidal activity against Sagittaria latifolia (broadleaf arrowhead) under paddy conditions; type: functional, organism-based
Abutilon theophrasti [19] = experiment: Post-emergence herbicidal activity against Abutilon theophrasti (velvetleaf); type: functional, organism-based
Schoenoplectus acutus [20] = experiment: Pre-emergence herbicidal activity against Schoenoplectus acutus (hardstem bulrush); type: functional, organism-based

| SMILES | Activity (Avena sativa [1]) | Activity (Avena sativa [2]) | Activity (Musca domestica) | Activity (Oryza sativa [3]) | inhibition of growth at 500 ppm (Helminthosporium) [%] | Activity (Echinochloa crus-galli [4]) | Activity (Sagittaria latifolia [5]) | Activity (Spodoptera litura) | Activity (Tetranychus cinnabarinus) | inhibition of growth at 500 ppm (Rhizoctonia solani) [%] | Activity (Convolvulaceae [6]) | Activity (Echinochloa crus-galli [7]) | Activity (Convolvulaceae [8]) | Activity (Oryza sativa [9]) | Activity (Schoenoplectus acutus [10]) | Activity (Culex pipiens pallens) | Activity (Abutilon theophrasti [11]) | Activity (Avena sativa [12]) | Activity (Sagittaria latifolia [13]) | Activity (Echinochloa crus-galli [14]) | other results |
| --- | --- | --- | --- | --- | --- | --- | --- | --- | --- | --- | --- | --- | --- | --- | --- | --- | --- | --- | --- | --- | --- |
| Clc1cccc(-c2nnc(SCc3nc4ccccc4[nH]3)o2)c1 | inactive | inactive | inactive | inactive | 89.7 | inactive | inactive | inactive | inactive | 69.4 | inactive | inactive | inactive | inactive | inactive | Active | inactive | inactive | inactive | inactive | Activity (Oryza sativa [15]): inactive; Activity (Schoenoplectus acutus [16]): inactive; Activity (Convolvulaceae [17]): inactive; Activity (Sagittaria latifolia [18]): inactive; Activity (Abutilon theophrasti [19]): inactive; Activity (Schoenoplectus acutus [20]): inactive |
| c1ccc(-c2nnc(SCc3nc4ccccc4[nH]3)s2)cc1 | inactive | inactive | inactive | inactive | 74.3 | inactive | inactive | inactive | inactive | 69.8 | inactive | inactive | inactive | inactive | inactive | Active | inactive | inactive | inactive | inactive | Activity (Oryza sativa [15]): inactive; Activity (Schoenoplectus acutus [16]): inactive; Activity (Convolvulaceae [17]): inactive; Activity (Sagittaria latifolia [18]): inactive; Activity (Abutilon theophrasti [19]): inactive; Activity (Schoenoplectus acutus [20]): inactive |
| Cc1ccc2[nH]c(CSc3nnc(-c4ccccc4)n3N)nc2c1 | inactive | inactive | inactive | inactive | 81.2 | inactive | inactive | inactive | inactive | 70.5 | inactive | inactive | inactive | inactive | inactive | Active | inactive | inactive | inactive | inactive | Activity (Oryza sativa [15]): inactive; Activity (Schoenoplectus acutus [16]): inactive; Activity (Convolvulaceae [17]): inactive; Activity (Sagittaria latifolia [18]): inactive; Activity (Abutilon theophrasti [19]): inactive; Activity (Schoenoplectus acutus [20]): inactive |
| Cc1ccc2[nH]c(CSc3nnc(-c4ccccc4)o3)nc2c1 | inactive | inactive | inactive | inactive | 65.3 | inactive | inactive | inactive | inactive | 61.3 | inactive | inactive | inactive | inactive | inactive | Active | inactive | inactive | inactive | inactive | Activity (Oryza sativa [15]): inactive; Activity (Schoenoplectus acutus [16]): inactive; Activity (Convolvulaceae [17]): inactive; Activity (Sagittaria latifolia [18]): inactive; Activity (Abutilon theophrasti [19]): inactive; Activity (Schoenoplectus acutus [20]): inactive |
| c1ccc2[nH]c(CSc3nnc(-c4ccncc4)o3)nc2c1 | inactive | inactive | inactive | inactive | 49.8 | inactive | inactive | inactive | inactive | 32 | inactive | inactive | inactive | inactive | inactive | Active | inactive | inactive | inactive | inactive | Activity (Oryza sativa [15]): inactive; Activity (Schoenoplectus acutus [16]): inactive; Activity (Convolvulaceae [17]): inactive; Activity (Sagittaria latifolia [18]): inactive; Activity (Abutilon theophrasti [19]): inactive; Activity (Schoenoplectus acutus [20]): inactive |
| Clc1ccccc1-c1nnc(SCc2nc3ccccc3[nH]2)s1 | inactive | inactive | inactive | inactive | 68.2 | inactive | inactive | inactive | inactive | 49.8 | inactive | inactive | inactive | inactive | inactive | Active | inactive | inactive | inactive | inactive | Activity (Oryza sativa [15]): inactive; Activity (Schoenoplectus acutus [16]): inactive; Activity (Convolvulaceae [17]): inactive; Activity (Sagittaria latifolia [18]): inactive; Activity (Abutilon theophrasti [19]): inactive; Activity (Schoenoplectus acutus [20]): inactive |
| Nn1c(SCc2nc3ccccc3[nH]2)nnc1-c1ccccc1Cl | inactive | inactive | inactive | inactive | 52.3 | inactive | inactive | inactive | inactive | 39.8 | inactive | inactive | inactive | inactive | inactive | Active | inactive | inactive | inactive | inactive | Activity (Oryza sativa [15]): inactive; Activity (Schoenoplectus acutus [16]): inactive; Activity (Convolvulaceae [17]): inactive; Activity (Sagittaria latifolia [18]): inactive; Activity (Abutilon theophrasti [19]): inactive; Activity (Schoenoplectus acutus [20]): inactive |
| Clc1ccc(-c2nnc(SCc3nc4ccccc4[nH]3)o2)cc1 | inactive | inactive | inactive | inactive | 39.7 | inactive | inactive | inactive | inactive | 21.2 | inactive | inactive | inactive | inactive | inactive | Active | inactive | inactive | inactive | inactive | Activity (Oryza sativa [15]): inactive; Activity (Schoenoplectus acutus [16]): inactive; Activity (Convolvulaceae [17]): inactive; Activity (Sagittaria latifolia [18]): inactive; Activity (Abutilon theophrasti [19]): inactive; Activity (Schoenoplectus acutus [20]): inactive |
| Clc1cccc(-c2nnc(SCc3nc4ccccc4[nH]3)s2)c1 | inactive | inactive | inactive | inactive | 91.2 | inactive | inactive | inactive | inactive | 89.5 | inactive | inactive | inactive | inactive | inactive | Active | inactive | inactive | inactive | inactive | Activity (Oryza sativa [15]): inactive; Activity (Schoenoplectus acutus [16]): inactive; Activity (Convolvulaceae [17]): inactive; Activity (Sagittaria latifolia [18]): inactive; Activity (Abutilon theophrasti [19]): inactive; Activity (Schoenoplectus acutus [20]): inactive |

From ChEMBL document CHEMBL3046353, “Synthesis and fungicidal activity of some 5-membered heterocyclic derivatives containing benzimidazoles” (1993)
